Here are results for eight compounds from ChEMBL document CHEMBL1157832, “Cytotoxic effects of tanshinones from Salvia miltiorrhiza on doxorubicin-resistant human liver cancer cells” (J Nat Prod, 2010).

Active and inactive are the calls of the source. The rule behind the calls is not given here.

Series [1] deals with HepG2. The series is described as follows: Inhibition of […] doxorubicin efflux in doxorubicin resistant human HepG2 cells uM by flow cytometry. Type of series: cell-based. (In flow cytometry, cells or beads pass a laser one at a time.)
For series [2], the system named is Hep 3B2. The series is described as follows: Induction of apoptosis in human Hep3B cells deficient in p53 gene assessed as caspase 3 activation. Type of series: functional, cell-based. Summed up:
(§1)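 Cells were treated for 24 h, with etoposide as positive control. Cells (1 × 10^7) were lysed for 2 h at 4 °C and spun at 16000g for 10 min. The supernatant was mixed with assay buffer and the colorimetric substrate […], and pNA release was read at 405 nm. Soluble protein was determined by BCA.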

The test system of series [3] is HepG2. The series is described as follows: Induction of apoptosis in human HepG2 cells expressing wild type p53 gene assessed as caspase 3 activation. Type of series: functional, cell-based. Summed up:
as §1

Series [4] concerns Hep 3B2. The series is described as follows: Induction of apoptosis in human Hep3B cells deficient in p53 gene assessed as PARP cleavage by Western blot. Type of series: functional, cell-based. Put shortly:
(§2)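 Cells treated 24 h, then lysed in Tris 50 mM/NaCl 100 mM/EDTA 5 mM/pyrophosphate 67 mM/1% Triton X-100, pH 7.5, with protease inhibitors. 20 µg soluble protein on 8% SDS-PAGE, nitrocellulose transfer, anti-PARP 1:1000 overnight at 4 °C, HRP anti-rabbit 1:2000 1 h, ECL. β-actin reprobe as loading reference; band densitometry; n = 3.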
In general terms: Immunoblotting shows a protein as a band on a membrane.

Series [5] relates to HepG2. The series is described as follows: Effect on MRP1 protein expression in human HepG2 cells expressing wild type p53 gene at 25 uM after 24 hrs by Western blot. In kind it is functional, cell-based. Put shortly: (§3)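 HepG2 cells (MEM, 10% FBS) exposed to 25 µM for 24 h; lysates run on SDS-PAGE, transferred to nitrocellulose and probed with anti-MRP1 or anti-MRP2 antibodies, ECL detection. DMSO final 0.25% (v/v).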

For series [6], the target named is T1, P-gp (ABCB1) (Homo sapiens, UniProt P08183). The series is described as follows: Inhibition of P-gp in doxorubicin-resistant human HepG2 cells assessed as potentiation of doxorubicin cytostatic effect at 25 uM by MTT assay. In kind it is cell-based. The conditions noted are these: probe doxorubicin. Summed up:
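R-HepG2 cells (doxorubicin-selected HepG2 subclone kept in RPMI 1640 with 1.2 µM doxorubicin) co-treated with compound and doxorubicin; growth read by MTT (0.5 mg/mL, 3 h, 570 nm). Interaction scored by Chou–Talalay combination index at EC20/EC50 levels, Loewe additivity and Bliss independence.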
In general terms: Tetrazolium assays rely on reduction of a dye to a coloured formazan, in cell work by metabolically active cells.

The subject of series [7] is HepG2. The series is described as follows: Effect on MRP2 protein expression in human HepG2 cells expressing wild type p53 gene at 25 uM after 24 hrs by Western blot. Type of series: functional, cell-based. Put shortly:
as §3

Series [8] in a line: Cytotoxicity against human THLE3 cells by MTT assay. In kind it is cell-based. Put shortly: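 THLE-3 immortalized liver cells cultured in BEGM kit medium, 37 °C, 5% CO2; 9 × 10^3 cells/well. After compound incubation, MTT (0.5 mg/mL) added for 3 h at 37 °C; formazan dissolved in DMSO and read at 570 nm. Untreated cells as vehicle control; DMSO final 0.25% (v/v). EC50 of growth inhibition, n = 3.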

The test system of series [9] is PLC-PRF-5. The series is described as follows: Induction of apoptosis in human PLC/PRF/5 cells expressing mutant p53 gene (codon 249) assessed as caspase 3 activation. In kind it is functional, cell-based. Summed up:
(§4)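 After 24 h treatment, 1 × 10^7 cells lysed 2 h at 4 °C and spun at 16000g for 10 min. Supernatant incubated with caspase-3 substrate […], pNA release read at 405 nm, and protein measured by BCA. Activity expressed as fold of control; etoposide as positive control.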

For series [10], the system named is HepG2. The series is described as follows: Induction of apoptosis in human HepG2 cells expressing wild type p53 gene assessed as PARP cleavage by Western blot. In kind it is functional, cell-based. Put shortly: as §2
The nature of series [11]: Cytotoxicity against human PLC/PRF/5 cells expressing mutant p53 gene (codon 249) by MTT assay. In kind it is functional, cell-based. Put shortly:
(§5)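 Proliferation was measured by MTT. Cells were seeded at 9 × 10^3 per well and exposed to drug for an unstated period. MTT (0.5 mg/mL) was then added for 3 h at 37 °C, formazan was dissolved in DMSO, and absorbance was read at 570 nm against untreated vehicle controls (final DMSO 0.25% v/v). HepG2 was grown in MEM. Hep3B and PLC/PRF/5 were grown in DMEM with nonessential amino acids and 10% FBS. The doxorubicin-resistant HepG2 subclone was grown in RPMI 1640 with 10% FBS plus 1.2 µM doxorubicin to maintain Pgp.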

Series [12] is described as follows: Cytotoxicity against human Hep3B cells deficient in p53 gene by MTT assay. In kind it is functional, cell-based, Hep 3B2. Put shortly: as §5
The test system of series [13] is PLC-PRF-5. The series is described as follows: Induction of apoptosis in human PLC/PRF/5 cells expressing mutant p53 gene (codon 249) assessed as caspase 3 activation at 6.25 uM relative to control. In kind it is functional. Summed up:
as §4

Series [14] has as its system HepG2. The series is described as follows: Cytotoxicity against human HepG2 cells expressing wild type p53 gene by MTT assay. In kind it is functional, cell-based. Summed up: as §5
Series [15] has as its system HepG2. The series is described as follows: Cytotoxicity against doxorubicin resistant human HepG2 cells expressing wild type p53 gene by MTT assay. In kind it is functional, cell-based. Summed up:
as §5

The subject of series [16] is HepG2. The series is described as follows: Induction of apoptosis in human HepG2 cells expressing wild type p53 gene assessed as caspase 3 activation at 6.25 uM relative to control. Type of series: functional. Put shortly:
as §4

Series [17] has as its system PLC-PRF-5. The series is described as follows: Induction of apoptosis in human PLC/PRF/5 cells expressing mutant p53 gene (codon 249) assessed as PARP cleavage by Western blot. In kind it is functional, cell-based. Put shortly:
as §2

The target in series [18] is T2, Multidrug resistance-associated protein 1 (Homo sapiens, UniProt P33527). The series is described as follows: Inhibition of MRP1-mediated doxorubicin efflux in doxorubicin resistant human HepG2 cells at 10 to 100 uM by flow cytometry. In kind it is cell-based.
Series [19] addresses T2, Multidrug resistance-associated protein 1. The series is described as follows: Inhibition of MRP1-mediated doxorubicin efflux in doxorubicin resistant human HepG2 cells at 100 uM by flow cytometry. Type of series: cell-based. The conditions noted are these: hepg2, 100 µM.
Series [20] deals with T1, P-gp (ABCB1). The series is described as follows: Inhibition of P-gp in doxorubicin-resistant human HepG2 cells assessed as potentiation of doxorubicin cytostatic effect at 6.25 uM by MTT assay. Type of series: cell-based. Conditions: probe doxorubicin.

T2 sequence (P33527 whole entry): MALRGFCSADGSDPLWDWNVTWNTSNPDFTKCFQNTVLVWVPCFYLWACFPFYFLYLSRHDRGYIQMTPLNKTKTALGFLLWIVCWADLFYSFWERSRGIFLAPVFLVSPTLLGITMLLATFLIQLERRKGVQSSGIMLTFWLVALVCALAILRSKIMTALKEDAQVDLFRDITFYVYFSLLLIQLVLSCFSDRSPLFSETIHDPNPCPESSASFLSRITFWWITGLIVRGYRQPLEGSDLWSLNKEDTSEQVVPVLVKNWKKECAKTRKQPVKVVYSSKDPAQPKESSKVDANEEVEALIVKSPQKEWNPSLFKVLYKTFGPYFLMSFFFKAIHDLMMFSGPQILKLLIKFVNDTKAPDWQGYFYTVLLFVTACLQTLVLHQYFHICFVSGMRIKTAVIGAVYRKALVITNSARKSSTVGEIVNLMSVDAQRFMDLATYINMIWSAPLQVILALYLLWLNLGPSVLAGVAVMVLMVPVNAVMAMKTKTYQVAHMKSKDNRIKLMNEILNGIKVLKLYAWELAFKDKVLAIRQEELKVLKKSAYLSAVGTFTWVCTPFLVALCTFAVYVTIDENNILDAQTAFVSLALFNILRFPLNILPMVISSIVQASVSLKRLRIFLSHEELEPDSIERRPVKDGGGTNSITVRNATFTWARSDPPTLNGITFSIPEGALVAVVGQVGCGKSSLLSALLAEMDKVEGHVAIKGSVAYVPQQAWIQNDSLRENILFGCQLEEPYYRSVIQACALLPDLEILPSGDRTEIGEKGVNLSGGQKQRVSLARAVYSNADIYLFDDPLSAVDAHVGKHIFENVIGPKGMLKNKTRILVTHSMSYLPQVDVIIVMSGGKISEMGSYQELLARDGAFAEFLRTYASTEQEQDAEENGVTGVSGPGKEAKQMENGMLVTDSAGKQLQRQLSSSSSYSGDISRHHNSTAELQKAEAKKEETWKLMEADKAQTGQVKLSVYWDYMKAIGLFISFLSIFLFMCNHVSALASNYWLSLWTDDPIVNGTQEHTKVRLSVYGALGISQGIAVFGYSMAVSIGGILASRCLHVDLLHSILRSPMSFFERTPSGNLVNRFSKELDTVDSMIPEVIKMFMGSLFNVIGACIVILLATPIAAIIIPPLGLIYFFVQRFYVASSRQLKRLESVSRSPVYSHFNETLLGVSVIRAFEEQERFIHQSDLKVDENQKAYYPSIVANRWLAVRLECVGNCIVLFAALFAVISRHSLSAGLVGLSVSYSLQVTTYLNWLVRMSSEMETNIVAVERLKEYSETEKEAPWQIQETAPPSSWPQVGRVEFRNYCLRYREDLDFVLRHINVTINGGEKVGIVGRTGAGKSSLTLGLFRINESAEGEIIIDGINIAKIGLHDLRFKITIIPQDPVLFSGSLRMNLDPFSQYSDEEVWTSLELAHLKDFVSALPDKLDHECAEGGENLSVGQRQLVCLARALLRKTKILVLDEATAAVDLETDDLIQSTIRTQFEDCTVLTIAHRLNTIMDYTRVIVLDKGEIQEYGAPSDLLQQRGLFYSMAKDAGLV
T1 sequence (P08183 whole entry): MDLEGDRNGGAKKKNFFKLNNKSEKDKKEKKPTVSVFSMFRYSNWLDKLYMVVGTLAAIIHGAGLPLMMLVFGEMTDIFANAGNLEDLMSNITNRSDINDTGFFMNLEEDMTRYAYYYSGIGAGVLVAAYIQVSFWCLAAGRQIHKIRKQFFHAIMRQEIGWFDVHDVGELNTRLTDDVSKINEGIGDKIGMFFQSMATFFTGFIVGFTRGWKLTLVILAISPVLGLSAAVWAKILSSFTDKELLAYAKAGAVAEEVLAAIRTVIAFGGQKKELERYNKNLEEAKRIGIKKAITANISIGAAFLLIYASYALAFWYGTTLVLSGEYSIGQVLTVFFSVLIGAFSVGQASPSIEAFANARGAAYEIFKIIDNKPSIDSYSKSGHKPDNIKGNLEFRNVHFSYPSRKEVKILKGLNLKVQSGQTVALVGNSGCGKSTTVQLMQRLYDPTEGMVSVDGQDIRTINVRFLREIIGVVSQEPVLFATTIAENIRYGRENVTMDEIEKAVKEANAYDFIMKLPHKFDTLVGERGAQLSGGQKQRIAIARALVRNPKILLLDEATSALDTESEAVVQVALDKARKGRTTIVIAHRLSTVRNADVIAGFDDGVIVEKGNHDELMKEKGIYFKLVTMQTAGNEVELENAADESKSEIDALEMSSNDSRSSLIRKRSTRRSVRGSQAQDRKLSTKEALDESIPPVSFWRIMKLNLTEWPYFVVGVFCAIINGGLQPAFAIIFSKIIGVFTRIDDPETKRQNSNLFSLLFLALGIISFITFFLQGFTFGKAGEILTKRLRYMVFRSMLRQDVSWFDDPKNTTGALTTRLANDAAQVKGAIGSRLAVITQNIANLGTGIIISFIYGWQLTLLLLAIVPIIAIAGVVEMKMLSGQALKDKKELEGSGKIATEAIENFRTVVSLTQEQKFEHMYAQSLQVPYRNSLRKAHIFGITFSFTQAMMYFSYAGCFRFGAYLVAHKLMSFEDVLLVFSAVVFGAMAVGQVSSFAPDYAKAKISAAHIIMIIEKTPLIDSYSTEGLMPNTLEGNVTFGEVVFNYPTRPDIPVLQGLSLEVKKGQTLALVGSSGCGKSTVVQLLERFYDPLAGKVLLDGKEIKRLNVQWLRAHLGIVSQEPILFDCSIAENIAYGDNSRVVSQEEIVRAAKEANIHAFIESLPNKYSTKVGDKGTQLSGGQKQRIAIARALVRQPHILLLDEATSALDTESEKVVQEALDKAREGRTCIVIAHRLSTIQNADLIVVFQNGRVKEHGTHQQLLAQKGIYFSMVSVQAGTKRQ

The inhibition is the change of the read-out against control, counted positive when it falls. As for `C=C(CC)C(=O)c1ccc(OCC(=O)O)c(Cl)c1Cl`, the inhibition result with HepG2 [1] was “Active”.
As to `COc1cc([C@@H]2c3cc4c(cc3[C@@H](O[C@@H]3O[C@@H]5CO[C@@H](C)O[C@H]5[C@H](O)[C@H]3O)[C@H]3COC(=O)[C@H]23)OCO4)cc(OC)c1O`, in the series on Hep 3B2 [2], the outcome was inactive. Further, the result with HepG2 [3] was Active.
One may read the EC50 as the concentration giving half of the maximal effect. A low value points to higher potency in that assay. For the compound `C[C@H]1COC2=C1C(=O)C(=O)c1c2ccc2c1CCCC2(C)C` [CRYPTOTANSHINONE], the result in the series on Hep 3B2 [4], in the series with Hep 3B2 [2], with HepG2 [5] and in the series on HepG2 [7] was inactive. Also, on P-gp (ABCB1) [6], the inhibition at 25 µM turned out to be 50%. This compound yielded an EC50 in series [8] of 22.9 µM. In addition, the Activity entry in the series on PLC-PRF-5 [9] and with HepG2 [10] was “Dose-dependent effect” throughout. For the same compound, the outcome with HepG2 [3] was Active.
On to `Cc1cccc2c3c(ccc12)C1=C(C(=O)C3=O)[C@@H](C)CO1` [DIHYDROTANSHINONE I], for which the result in the series with Hep 3B2 [4], in the series with Hep 3B2 [2], in the series on HepG2 [5] and in the series with HepG2 [7] was inactive. The EC50 in [11] was > 10 µM; in [12], 5.5 µM; in the series with HepG2 [14], 2.5 µM; with HepG2 [15], 4.7 µM; in series [8], 6.5 µM. The “fold change (FC)” value is given as 2.5 in the series on PLC-PRF-5 [13] and 2 with HepG2 [16]. Besides, the outcome in the series with HepG2 [3] and with PLC-PRF-5 [17] was Active. The Activity entry in the series on HepG2 [10] is “Dose-dependent effect”.
Take `COc1cccc2c1C(=O)c1c(O)c3c(c(O)c1C2=O)C[C@@](O)(C(=O)CO)C[C@@H]3O[C@H]1C[C@H](N)[C@H](O)[C@H](C)O1` [DOXORUBICIN]: the EC50 is > 10 µM in [11], 5.6 µM in [12], 6.1 µM with HepG2 [14] and > 10 µM with HepG2 [15].
In the case of `COc1ccc2c(c1)c(CC(=O)O)c(C)n2C(=O)c1ccc(Cl)cc1` [INDOMETHACIN], the “inhibition (INH)” value is listed as “Not Active” in series [18] and “Active” in [19].
Take `Cc1coc2c1C(=O)C(=O)c1c-2ccc2c1CCCC2(C)C` [TANSHINONE IIA]: the outcome in the series on Hep 3B2 [4], in the series with Hep 3B2 [2], with HepG2 [5] and in the series on HepG2 [7] was inactive. Moreover, the response in series [8] was half-maximal at 57.5 µM (EC50). In addition, the outcome in the series on HepG2 [3] was Active. Also, the Activity entry with HepG2 [10] is “Dose-dependent effect”.
`Cc1coc2c1C(=O)C(=O)c1c-2ccc2c(C)cccc12` [TANSHINONE I]: the outcome with Hep 3B2 [4], in the series with Hep 3B2 [2], in the series with HepG2 [5] and with HepG2 [7] was inactive. The EC50 is > 10 µM in series [11]; > 10 µM in series [12]; 6.3 µM in the series with HepG2 [14]; > 10 µM in the series with HepG2 [15]; 74.1 µM in [8]. Besides, at P-gp (ABCB1) [20], the inhibition at 6.25 µM was determined as 50%. The outcome in the series with HepG2 [3] and in the series with PLC-PRF-5 [17] was Active. In the series on HepG2 [10], the Activity result is “Dose-dependent effect”.
